Key:
A549 [1] = assay: Cytotoxicity against human A549 cells assessed as decrease in cell viability after 48 hrs by trypan blue exclusion and LDH release; conditions: A549, 48 h
[2] = Cytotoxicity against human MML1 cells assessed as decrease in cell viability after 48 hrs by MTT assay; format: functional, cell-based
MDA-MB-231 [3] = assay: Cytotoxicity against human MDA-MB-231 cells assessed as decrease in cell viability after 48 hrs by trypan blue exclusion and LDH release; conditions: MDA-MB-231, 48 h
T47D [4] = assay: Cytotoxicity against human T47D cells assessed as decrease in cell viability after 48 hrs by trypan blue exclusion and LDH release
PANC-1 [5] = assay: Cytotoxicity against human PANC1 cells assessed as decrease in cell viability after 48 hrs by MTT assay; format: functional, cell-based; conditions: PANC-1, 48 h
[6] = Plasma concentration in mouse at 100 mg/kg, po at 60 mins by LC-MS/MS method; format: ADME, organism-based
Method in brief: (§1)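 For IV dosing, compound dissolved in DMSO:ethanol (2:1), total volume no more than 30 μL. For oral dosing, compound given in a self-microemulsifying delivery system (60% surfactant, emulsifier OP:Cremophor EL 1:1; 30% PEG 400; 10% ethyl oleate), total volume no more than 100 μL. Plasma levels measured by previously described methods.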

U-87 MG [7] = assay: Cytotoxicity against human U87 cells assessed as cell viability at 18 uM after 48 hrs by MTT assay; format: functional, U-87MG ATCC; conditions: read-out: Activity
BXPC-3 [8] = assay: Cytotoxicity against human BxPC3 cells assessed as decrease in cell viability after 48 hrs by MTT assay; format: functional, cell-based; conditions: BXPC-3, 48 h
NCI-H460 [9] = assay: Cytotoxicity against human NCI-H460 cells assessed as decrease in cell viability after 48 hrs by MTT assay; format: functional, cell-based; conditions: NCI-H460, 48 h
COLO 201 [10] = assay: Cytotoxicity against human COLO201 cells assessed as cell viability at 18 uM after 48 hrs by MTT assay; format: functional; conditions: COLO 201, 48 h, read-out: Activity
[11] = Cmax in mouse at 10 mg/kg, iv by LC-MS/MS method; format: ADME, organism-based; design: dose 10 mg/kg, route intravenous; conditions: in vivo
Method in brief: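 Mouse iv dosing used polyphenol dissolved in DMSO:ethanol (2:1), with total injected volume never above 30 μL. Plasma levels were measured by previously described methods.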

SK-MEL-2 [12] = assay: Cytotoxicity against human SK-MEL-2 cells assessed as cell viability at 18 uM after 48 hrs by MTT assay; format: functional; conditions: SK-MEL-2, 48 h, read-out: Activity
PANC-1 [13] = assay: Cytotoxicity against human PANC1 cells assessed as cell viability at 18 uM after 48 hrs by MTT assay; format: functional; conditions: PANC-1, 48 h, read-out: Activity
LN-229 [14] = assay: Cytotoxicity against human LN229 cells assessed as cell viability at 18 uM after 48 hrs by MTT assay; format: functional; conditions: LN-229, 48 h, read-out: Activity
HT-29 [15] = assay: Cytotoxicity against human HT-29 cells assessed as cell viability at 18 uM after 48 hrs by MTT assay; format: functional; conditions: HT-29, 48 h, read-out: Activity
[16] = Cmax in mouse at 100 mg/kg, po by HPLC method; format: ADME, organism-based; design: dose 100 mg/kg, route oral; conditions: in vivo
Method in brief: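 For oral dosing, polyphenol was dissolved in a self-microemulsifying delivery system: 60% surfactant (emulsifier OP:Cremophor EL 1:1), 30% cosurfactant (PEG 400) and 10% oil (ethyl oleate). Total volume given was never above 100 μL. Plasma levels were quantified by previously described methods.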

NCI-H460 [17] = assay: Cytotoxicity against human NCI-H460 cells assessed as cell viability at 18 uM after 48 hrs by MTT assay; format: functional; conditions: NCI-H460, 48 h, read-out: Activity
Lipid bilayer = assay: Induction of DOPC/n-decane bilayer property changes assessed as concentration required to double gramicidin-induced quencher influx rate by […]
[18] = Tmax in mouse at 100 mg/kg, po by HPLC method; format: ADME, organism-based; conditions: in vivo
Method in brief: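 Given orally in a self-microemulsifying delivery system (60% surfactant, emulsifier OP:Cremophor EL 1:1; 30% PEG 400 cosurfactant; 10% ethyl oleate oil), total volume no more than 100 μL. Plasma levels measured by previously described methods.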

U-87 MG [19] = assay: Cytotoxicity against human U87 cells assessed as decrease in cell viability after 48 hrs by trypan blue exclusion and LDH release
[20] = Tmax in mouse at 10 mg/kg, iv by LC-MS/MS method; format: ADME, organism-based; conditions: in vivo
Method in brief: as §1

HT-29 [21] = assay: Cytotoxicity against human HT-29 cells assessed as decrease in cell viability after 48 hrs by trypan blue exclusion and LDH release; conditions: HT-29, 48 h
MDA-MB-231 [22] = assay: Cytotoxicity against human MDA-MB-231 cells assessed as cell viability at 18 uM after 48 hrs by MTT assay; format: functional; conditions: MDA-MB-231, 48 h, read-out: Activity
T47D [23] = assay: Cytotoxicity against human T47D cells assessed as cell viability at 18 uM after 48 hrs by MTT assay; format: functional; conditions: read-out: Activity
BXPC-3 [24] = assay: Cytotoxicity against human BxPC3 cells assessed as cell viability at 18 uM after 48 hrs by MTT assay; format: functional; conditions: BXPC-3, 48 h, read-out: Activity
[25] = Cytotoxicity against human MML1 cells assessed as cell viability at 18 uM after 48 hrs by MTT assay; format: functional; conditions: read-out: Activity
A549 [26] = assay: Cytotoxicity against human A549 cells assessed as cell viability at 18 uM after 48 hrs by MTT assay; format: functional; conditions: A549, 48 h, read-out: Activity
[27] = Plasma concentration in mouse at 10 mg/kg, iv at 60 mins by LC-MS/MS method; format: ADME, organism-based
Method in brief: as §1

COLO 201 [28] = assay: Cytotoxicity against human COLO201 cells assessed as decrease in cell viability after 48 hrs by trypan blue exclusion and LDH release; conditions: COLO 201, 48 h
SK-MEL-2 [29] = assay: Cytotoxicity against human SK-MEL-2 cells assessed as decrease in cell viability after 48 hrs by MTT assay; format: functional, cell-based; conditions: SK-MEL-2, 48 h
LN-229 [30] = assay: Cytotoxicity against human LN229 cells assessed as decrease in cell viability after 48 hrs by trypan blue exclusion and LDH release; conditions: LN-229, 48 h
Cannabinoid receptor 1 = Cannabinoid receptor 1 (Homo sapiens, UniProt P21554); assay: Displacement of […] from human recombinant CB1 receptor expressed in Chem1 cells after 90 mins by scintillation counting method; format: cell-based
Chain of Cannabinoid receptor 1 (P21554 whole entry): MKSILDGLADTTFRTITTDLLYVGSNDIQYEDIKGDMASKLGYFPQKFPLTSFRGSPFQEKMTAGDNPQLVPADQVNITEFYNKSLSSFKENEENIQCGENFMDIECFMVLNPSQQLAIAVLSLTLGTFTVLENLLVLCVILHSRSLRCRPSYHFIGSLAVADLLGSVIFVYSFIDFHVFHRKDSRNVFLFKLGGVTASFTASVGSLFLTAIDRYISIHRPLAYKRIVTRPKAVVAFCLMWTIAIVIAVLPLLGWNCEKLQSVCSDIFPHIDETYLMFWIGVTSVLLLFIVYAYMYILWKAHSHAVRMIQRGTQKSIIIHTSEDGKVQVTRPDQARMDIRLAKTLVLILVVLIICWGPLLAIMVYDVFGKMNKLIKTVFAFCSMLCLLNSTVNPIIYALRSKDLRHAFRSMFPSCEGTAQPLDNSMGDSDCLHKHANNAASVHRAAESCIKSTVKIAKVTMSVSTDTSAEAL

SK-MEL-2 [31] = assay: Cytotoxicity against human SK-MEL-2 cells assessed as cell viability at 6 uM after 48 hrs by MTT assay; format: functional; conditions: SK-MEL-2, 48 h, read-out: Activity
MDA-MB-231 [32] = assay: Cytotoxicity against human MDA-MB-231 cells assessed as cell viability at 6 uM after 48 hrs by MTT assay; format: functional; conditions: MDA-MB-231, 48 h, read-out: Activity
NCI-H460 [33] = assay: Cytotoxicity against human NCI-H460 cells assessed as cell viability at 6 uM after 48 hrs by MTT assay; format: functional; conditions: NCI-H460, 48 h, read-out: Activity
[34] = Cytotoxicity against human MML1 cells assessed as cell viability at 6 uM after 48 hrs by MTT assay; format: functional; conditions: read-out: Activity
PANC-1 [35] = assay: Cytotoxicity against human PANC1 cells assessed as cell viability at 6 uM after 48 hrs by MTT assay; format: functional; conditions: PANC-1, 48 h, read-out: Activity
T47D [36] = assay: Cytotoxicity against human T47D cells assessed as cell viability at 6 uM after 48 hrs by MTT assay; format: functional; conditions: read-out: Activity
U-87 MG [37] = assay: Cytotoxicity against human U87 cells assessed as cell viability at 6 uM after 48 hrs by MTT assay; format: functional, U-87MG ATCC; conditions: read-out: Activity
COLO 201 [38] = assay: Cytotoxicity against human COLO201 cells assessed as cell viability at 6 uM after 48 hrs by MTT assay; format: functional; conditions: COLO 201, 48 h, read-out: Activity
A549 [39] = assay: Cytotoxicity against human A549 cells assessed as cell viability at 6 uM after 48 hrs by MTT assay; format: functional; conditions: A549, 48 h, read-out: Activity
LN-229 [40] = assay: Cytotoxicity against human LN229 cells assessed as cell viability at 6 uM after 48 hrs by MTT assay; format: functional; conditions: LN-229, 48 h, read-out: Activity
HT-29 [41] = assay: Cytotoxicity against human HT-29 cells assessed as cell viability at 6 uM after 48 hrs by MTT assay; format: functional; conditions: HT-29, 48 h, read-out: Activity
BXPC-3 [42] = assay: Cytotoxicity against human BxPC3 cells assessed as cell viability at 6 uM after 48 hrs by MTT assay; format: functional; conditions: BXPC-3, 48 h, read-out: Activity
[43] = Displacement of [3H]resveratrol from Sprague-Dawley rat brain plasma membranes after 1 hr by beta counting method; format: cell membranes

Row | SMILES | IC50 (A549 [1]) [µM] | IC50 [2] [µM] | IC50 (MDA-MB-231 [3]) [µM] | IC50 (T47D [4]) [µM] | IC50 (PANC-1 [5]) [µM] | concentration at 1 h [6] [µM] | IC50 (BXPC-3 [8]) [µM] | IC50 (NCI-H460 [9]) [µM] | Cmax [11] [µM] | Cmax [16] [µM] | Activity (Lipid bilayer) [µM] | Tmax [18] [min] | IC50 (U-87 MG [19]) [µM] | Tmax [20] [min] | IC50 (HT-29 [21]) [µM] | concentration at 1 h [27] [µM] | IC50 (COLO 201 [28]) [µM] | IC50 (SK-MEL-2 [29]) [µM] | IC50 (LN-229 [30]) [µM] | also measured
1 | O=c1c(-c2ccc(O)cc2)coc2cc(O)cc(O)c12 [GENISTEIN] | 64 | 42 | 43 | 48 | 87 | < 1 | 79 | 47 | 35 | 17 | 26.7 | 10 | 55 | 5 | 50 | < 1 | 73 | 36 | 44 | viability at 18 µM (U-87 MG [7]): 98%; viability at 18 µM (COLO 201 [10]): 100%; viability at 18 µM (SK-MEL-2 [12]): 105%; viability at 18 µM (PANC-1 [13]): 99%; viability at 18 µM (LN-229 [14]): 100%; viability at 18 µM (HT-29 [15]): 104%; viability at 18 µM (NCI-H460 [17]): 102%; viability at 18 µM (MDA-MB-231 [22]): 91%; viability at 18 µM (T47D [23]): 93%; viability at 18 µM (BXPC-3 [24]): 96%; viability at 18 µM [25]: 104%; viability at 18 µM (A549 [26]): 107%
2 | O=C(O[C@@H]1Cc2c(O)cc(O)cc2O[C@@H]1c1cc(O)c(O)c(O)c1)c1cc(O)c(O)c(O)c1 [EPIGALOCATECHIN GALLATE] | 29 | 25 | 83 | 57 | 62 | < 1 | 33 | 18 | 12 | 5 | 11.2 | 30 | 18 | 5 | 60 | < 1 | 38 | 31 | 15 | Ki (Cannabinoid receptor 1): 33.6 µM; viability at 6 µM (SK-MEL-2 [31]): 99%; viability at 6 µM (MDA-MB-231 [32]): 102%; viability at 6 µM (NCI-H460 [33]): 105%; viability at 6 µM [34]: 102%; viability at 6 µM (PANC-1 [35]): 95%; viability at 6 µM (T47D [36]): 100%; viability at 6 µM (U-87 MG [37]): 98%; viability at 6 µM (COLO 201 [38]): 100%; viability at 6 µM (A549 [39]): 103%; viability at 6 µM (LN-229 [40]): 106%; viability at 6 µM (HT-29 [41]): 96%; viability at 6 µM (BXPC-3 [42]): 97%; Ki [43]: 0.025 to 0.045 µM
